Screens: PubChem BioAssay, several laboratories
S1P3 ag = activates the human S1P3 receptor. 60,000 compounds, 0.1% hits. activation, % at 4.5 µM. S1P3 NFAT-BLA reporter cells, agonism, FRET ratio; relative to 1 µM S1P, basal subtracted;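 active = activation above the screen-wide mean plus 3 SD, cut at about 4.5% in these data, passing the limit was not always enough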
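Material: Human S1P3 NFAT-BLA reporter CHO cells | Incubation: Overnight plating, 4 h compound 37 °C, 2 h substrate RT | Signal: FRET β-lactamase substrate fluorescence, excitation 405 nm, 460/535 nm emission ratio, background-subtracted | Compound: 4.5 µM final, single dose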
M1 ag = activates the M1 muscarinic receptor; AID 626; CHO-M1 cells, Fluo-4 calcium fluorescence, agonist mode; active compounds read high; B-score at 10 µM; 64,000 compounds, 3% hits;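 active = fluorescence rise, raw or as B-score row- and column-corrected plate score, outside the 99.7% band of its plate's samples, either direction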
SF-1 act = activates the human nuclear receptor SF-1 | CHO-K1 Gal4-SF-1 LBD luciferase reporter; % increase over DMSO SF-1-specific signal | Q13285 | AID 522 | 65,000 compounds, 1.9% hits | activation, % at 10 µM;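 active = activation above the mean activation of all tested compounds plus 3 SD, cut at about 50% in these data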
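Material: Gal4–SF-1 LBD one-hybrid luciferase reporter in CHO-K1 cells | Amount: 4,000 cells per well | Compound dosing: 10 µM single point, 1% DMSO | Schedule: 20 h compound treatment, 37 °C | Measured by: SteadyLite luciferase luminescence | Evaluation: Percent activation versus DMSO | Control set: DMSO-treated SF-1-transfected cells as negative, DMSO-treated mock-transfected cells lacking SF-1 as background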
M1 antagonist = blocks the rat M1 muscarinic receptor response to acetylcholine. 64,000 compounds, 3.4% hits. B-score at 10 µM. CHO-M1 cells, Fluo-4 calcium, ACh EC80 antagonist mode; active compounds read low. AID 628;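 active = calcium fluorescence response, raw or row-and-column corrected B-score, differing from the plate sample mean either way at a set confidence level, mostly lower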
S1P1 ag pot = agonists and agonism potentiators of human S1P1 receptor | P21453 | S1P1 CRE-bla cells, forskolin, beta-lactamase FRET, potentiator mode; S1P1 agonist co-added at EC20, 2 nM; 100% = saturating reference agonist, 0% = basal | activation, % at 9.5 µM | 56,000 compounds, 0.57% hits | AID 449;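 active = activation above a cutoff set at the mean activation of all tested compounds plus 3 SD, cut at about 54% in these data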;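 note: forskolin at 4 µM as EC80 and the EC20 agonist is SEW2871; 100% = SEW2871 at its EC100 plus forskolin at EC80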
RORA act = activates the human nuclear receptor RORA | P35398 | CHO-K1 Gal4-RORA LBD luciferase reporter, luminescence; percent increase over mock-subtracted basal signal | activation, % at 10 µM | 65,000 compounds, 1.5% hits | AID 560;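 active = activation above the mean of all tested compounds plus 3 SD, cut at about 49% in these data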;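 note: 0% = DMSO-treated RORA cells and 100% = added signal equal to DMSO minus mock-transfected cells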
Target sequence (P35398 whole entry, looked up, the tested form may be a part): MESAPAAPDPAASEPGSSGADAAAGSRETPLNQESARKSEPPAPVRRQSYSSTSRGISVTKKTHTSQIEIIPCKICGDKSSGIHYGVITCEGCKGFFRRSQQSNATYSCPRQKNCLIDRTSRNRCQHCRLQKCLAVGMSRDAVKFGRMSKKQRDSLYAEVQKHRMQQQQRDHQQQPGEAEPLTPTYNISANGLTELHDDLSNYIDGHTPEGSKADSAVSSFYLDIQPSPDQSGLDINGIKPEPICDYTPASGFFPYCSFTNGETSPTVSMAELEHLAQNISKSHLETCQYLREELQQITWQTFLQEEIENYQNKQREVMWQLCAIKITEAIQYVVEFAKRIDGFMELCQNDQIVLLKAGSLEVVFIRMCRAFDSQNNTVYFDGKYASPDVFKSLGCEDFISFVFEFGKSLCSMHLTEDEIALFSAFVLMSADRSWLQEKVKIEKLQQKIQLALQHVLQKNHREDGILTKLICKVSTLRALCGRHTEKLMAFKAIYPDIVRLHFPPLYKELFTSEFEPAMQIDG
M1 antag conf = M1 muscarinic receptor (rat) antagonism, confirmed; AID 677; shares compounds with M1 antagonist; calcium response (max-min fluorescence) at 10 µM; CHO-M1 cells, Fluo-4 calcium, ACh EC80 antagonism; active compounds read low; 1,700 compounds, 43% hits;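 active = calcium response below the same-plate mean of wells given acetylcholine alone at its 80%-effect dose, minus 3 SD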;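 note: raw fluorescence intensity difference in arbitrary instrument units and not normalized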
mGluR4 antag = selectivity test for M1 antagonists: human mGluR4 receptor; shares compounds with M1 antagonist; CHO-mGluR4 calcium flux, Fluo-4 fluorescence, glutamate EC80; active compounds read low; fluorescence response (max-min) at 10 µM; 1,700 compounds, 0.9% hits;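 active = fluorescence response below the plate's average for near-maximal glutamate wells, less 3 SD of those wells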;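 note: raw unnormalized fluorescence span taken in the window right after glutamate addition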
* = called active by the depositor; · = no result shown. Shown are actives, neighbours in structure and some others; about 8.8% of the full set was active somewhere.

SMILES	S1P3 ag	M1 ag	SF-1 act	M1 antagonist	S1P1 ag pot	RORA act	M1 antag conf	mGluR4 antag
CCOC(=O)COc1ccc(S(=O)(=O)NCc2ccco2)cc1	0	-0.97	1	-0.18	19	1	·	·
COc1ccc(CCNc2cc(=O)[nH]c(N)n2)cc1	-1	-0.2	2	0.73	-44	-17	·	·
COC(=O)Nc1ccc2c(c1)N(C(=O)CCN1CCOCC1)c1ccccc1S2	-2	-0.29	-16	-5.2*	-4	-26	495*	248
Cc1ccccc1C(=O)c1ccc2c(c1)n(C)c(=O)n2C	-5	0.0021	-1	0.39	-25	-15	·	·
Nn1c(SCC(=O)Nc2ccccc2)nnc1-c1cccnc1	0	0.23	1	-0.39	-12	14	·	·
Cc1nc2nc(-c3ccccc3)cn2nc1C	·	0.88	-55	0.36	·	-4	·	·
O=C(c1ccc(Br)o1)N1CCN(c2ccc3nnc(-c4ccccc4)n3n2)CC1	0	0.91	-20	-6.4*	-22	-8	264*	225
N#CC1(c2ccccc2)CCC(=NO)CC1 (stereo not given)	-3	0.0035	5	-0.61	8	4	·	·
CN1CCCCc2c1nc1c(c2N)CCCC1	0	-0.72	20	-2.5*	-20	9	509	264
CCc1ccc(CNc2ccc3c(c2)ncn3C)cc1	-1	-0.29	70*	-2.7*	1	61*	627	248
Oc1c(CN2CCCCC2)cc(COCc2ccccc2)c2cccnc12	0	-0.46	-89	-5.4*	13	-53	410*	272
Cc1c(C(=O)NCc2cccnc2)oc2ccc(S(=O)(=O)N3CCCCCC3)cc12	·	-0.73	-14	-1.6*	·	14	617	268
CCN(CC)CCCNC(=O)c1cc2c(-c3ccc(Cl)cc3)nn(C)c2s1	-1	0.033	30	-6.6*	-85	24	419	220
CC(C)(C)P(=O)(CO)c1ccccc1 (stereo not given)	-2	-0.38	15	-2.5*	9	21	508	195
CC(=O)NC(CCS(C)(=O)=O)C(=O)Nc1cccc(C(C)=O)c1 (stereo not given)	0	-0.68	-20	0.46	-18	14	·	·
COc1ccc2nc(NC(=O)c3cnccn3)sc2c1	-1	-1.9	-4	-2.7*	8	19	616	171
CCOC(=O)c1sc(NC(=O)CSc2nncs2)c(C(=O)OCC)c1C	-1	-0.19	0	-5*	-10	7	555	247
Oc1c(CN2CCN(c3ccccn3)CC2)cc(Cl)c2cccnc12	-1	-3.1	-67	-1.9*	0	-60	577	271
Cc1cc(N2CCOCC2)nc2ccc(NC(=O)CCC(=O)N3CCC(C)CC3)cc12	0	0.9	1	-0.23	-6	17	·	·
CC1CCCN(c2nc3ccccc3nc2C(C#N)S(=O)(=O)c2ccccc2)C1 (stereo not given)	·	1.2	14	0.36	·	42	·	·
CCCS(=O)(=O)N1CCCC(C(=O)NCCN2CCC(Cc3ccccc3)CC2)C1 (stereo not given)	0	0.7	11	-2.4*	-28	-2	524	214
COc1ccc(C2=NCC(CSc3nnc(-c4ccc5c(c4)OCO5)o3)S2)cc1 (stereo not given)	0	-0.064	4	-0.088	37	12	·	·
